# Experimental data of several laboratories.
# Each line is one published result; the experiments were not run side by side.
# FGFR3: Fibroblast growth factor receptor 3 (FGFR3, Homo sapiens, UniProt P22607)
Compound,target,test,setting,measurement,result
Cn1cncc1[C@@](O)(COc1ccc(C#N)cc1-c1ccc(OC(F)(F)F)cc1)c1ccc(C#N)cc1,FGFR3,"cell-free assay, competition with immobilised ligand",1 µM,remaining binding,100%
O=c1[nH]c2ccccc2n1C1CCN(Cc2ccc(-c3[nH]c4cc5ncnc5cc4nc3-c3ccccc3)cc2)CC1,FGFR3,cell-free assay,0.5 µM,remaining signal,101%
Cc1nn(C)cc1-c1nc2c(N3CCN(Cc4ccc(Cl)cc4)CC3)c(Cl)cnc2[nH]1,"Fibroblast growth factor receptor 3 (FGFR3, Homo sapiens, UniProt P22607, G697C)","binding, competition with immobilised ligand",1 µM,remaining binding,69%
Nc1ncc(-c2nc(N3CCOCC3)nc(N3CCOCC3)n2)c(C(F)F)n1,FGFR3,"cell-free assay, competition with immobilised ligand",10 µM,remaining binding,88%
COc1ncccc1-c1cnn2ccc(N3CCN(C(=O)OC(C)C)CC3)nc12,FGFR3,"binding, competition with immobilised ligand",1 µM,remaining binding,86%
Cn1cc(-c2cc(F)cc(N3CCn4c(cc5c4CCCC5)C3=O)c2CO)cc(Nc2ccc(N3CCN(C4COC4)CC3)cn2)c1=O,FGFR3,"enzyme activity, inhibitor",0.1 µM,inhibition,19%
CC(C)(C)c1cc(C=C(C#N)C#N)cc(Br)c1O,FGFR3,"enzyme activity, inhibitor",0.5 µM,remaining activity,92.8%
COc1cc(Nc2ncc(F)c(Nc3ccc4c(n3)NC(=O)C(C)(C)O4)n2)cc(OC)c1OC,FGFR3,"binding, competition with immobilised ligand",10 µM,inhibition,99%
C#Cc1n[nH]c2c(-c3cn(C(C)c4ccccn4)c(=O)[nH]c3=O)cc(F)cc12 (stereo not drawn),FGFR3,"enzyme activity, inhibitor",1 µM,inhibition,9.3%
